Measurements as given in ChEMBL document CHEMBL4138212, “Novel triazine dimers with potent antitrypanosomal activity” (Eur J Med Chem, 2018).
Calls of active or inactive are those of the source. No cut-off for these calls is given here.

How the values were obtained:
[1] = tested on: Trypanosoma brucei rhodesiense; experiment: Antitrypanosomal activity against Trypanosoma brucei rhodesiense STIB-900 after 72 hrs by resazurin dye-based fluorometric method; type: functional, organism-based; settings: STIB-900, 72 h
Summary of the method: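 Parasites in HMI-9 with 10% heat-inactivated FBS at 2×10⁴/mL were exposed to five 4-fold dilutions from 64 µg/mL for 72 h at 37 °C in 5% CO₂. IC₅₀ comes from % growth reduction versus controls, as the mean of at least two independent determinations.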

Leishmania infantum = experiment: Antileishmanial activity against amastigote stage of Leishmania infantum MHOM/MA(BE)/67 infected in mouse primary peritoneal macrophages assessed as decrease in parasite burden after 120 hrs by Giemsa staining-based microscopic method; type: functional, organism-based; settings: MHOM/MA(BE)/67, 120 h
Plasmodium falciparum = experiment: Antiplasmodial activity against chloroquine-resistant Plasmodium falciparum K1 infected in human O-positive erythrocytes assessed as decrease in parasitaemia after 72 hrs by NBT dye-based spectrophotometric method; type: functional, organism-based; settings: K1, 72 h
[2] = tested on: Trypanosoma brucei brucei; experiment: Antitrypanosomal activity against suramin-sensitive Trypanosoma brucei brucei Squib 427 after 72 hrs by resazurin dye-based fluorometric method; type: functional, organism-based; settings: Squib 427, 72 h
Summary of the method: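 Bloodstream parasites in HMI-9 with 10% heat-inactivated FBS at 7×10⁴/mL were exposed to five 4-fold dilutions from 64 µg/mL for 72 h at 37 °C in 5% CO₂. IC₅₀ comes from % growth reduction versus controls, as the mean of at least two independent determinations.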

[3] = Cytotoxicity against human MRC5 SV2 cells assessed as decrease in cell viability after 72 hrs by resazurin dye-based fluorometric method; settings: MRC-5 SV2, 72 h
Trypanosoma cruzi = experiment: Antitrypanosomal activity against beta-galactosidase expressing nifurtimox-sensitive Trypanosoma cruzi Tulahuen CL2 infected in human MRC5 SV2 cells assessed as decrease in parasite burden after 168 hrs by spectrophotometric method; type: functional, organism-based; settings: Tulahuen CL2, MRC-5 SV2, 168 h
[4] = tested on: Trypanosoma brucei brucei; experiment: Antitrypanosomal activity against suramin-sensitive Trypanosoma brucei brucei Squib 427 infected in Swiss mouse assessed as reduction in parasitemia at 10 mg/kg administered first dose orally 1/2 hrs prior to infection followed by dosed intraperitoneally as qd for 5 days measured on day 4 of compound dosing by Giemsa staining-based microscopic method relative to control; type: functional; design: scale not given: the % may be the effect or the level left
Summary of the method: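 Female Swiss mice, 6 per group, were infected IP with about 1×10⁴ trypanosomes on day 0. The first dose was given orally ½ h before infection, then IP for 5 days, in DMSO, DMSO/PEG200 (1/50) or PBS for suramin. On day 4, tail-vein blood smears were Giemsa-stained and counted microscopically. Activity = 100 − (mean parasitemia treated/mean vehicle-infected control)×100.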

[5] = tested on: Trypanosoma brucei brucei; experiment: Antitrypanosomal activity against suramin-sensitive Trypanosoma brucei brucei Squib 427 infected in Swiss mouse assessed as increase in mouse survival at 10 mg/kg administered first dose orally 1/2 hrs prior to infection followed by dosed intraperitoneally as qd for 5 days measured on day 14 post infection; type: functional, organism-based
Summary of the method: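 Female Swiss mice, 6 per group, were infected IP with about 1×10⁴ trypanosomes in 0.25 ml PBS-diluted donor blood on day 0. The first dose was given orally ½ h before infection, then IP for 5 days. Vehicles were 100% DMSO or DMSO/PEG200 (1/50); suramin was formulated in PBS. Mortality was monitored daily, ill animals were euthanized, and survivors were counted on day 14 post-infection.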

Cc1cc(C)c(Nc2nc(Nc3ccc(C#N)cc3)nc(Nc3ccc(Nc4nc(Nc5ccc(C#N)cc5)nc(Nc5c(C)cc(C)cc5C)n4)cc3)n2)c(C)c1
IC50 [1]: 0.02 µM | IC50 (Leishmania infantum): > 64 µM | IC50 (Plasmodium falciparum): > 64 µM | IC50 [2]: 0.53 µM | IC50 [3]: > 64 µM | IC50 (Trypanosoma cruzi): > 64 µM

CO[C@H]1O[C@@H]2O[C@@]3(C)CC[C@H]4[C@H](C)CC[C@@H]([C@H]1C)[C@@]24OO3
IC50 (Plasmodium falciparum): 0.02 µM | IC50 [3]: > 64 µM

O=C(Cn1ccnc1[N+](=O)[O-])NCc1ccccc1 [BENZNIDAZOLE]
IC50 [3]: > 64 µM | IC50 (Trypanosoma cruzi): 2.56 µM

CCN(CC)CCCC(C)Nc1ccnc2cc(Cl)ccc12 (stereo not drawn) [CHLOROQUINE]
IC50 [3]: > 64 µM

Nc1nc(N)nc(Nc2ccc([As]3SCC(CO)S3)cc2)n1 (stereo not drawn) [MELARSOPROL]
IC50 [3]: 7.4 µM

CCCCCCCCCCCCCCCCOP(=O)([O-])OCC[N+](C)(C)C [MILTEFOSINE]
IC50 [3]: > 64 µM

CC1CS(=O)(=O)CCN1/N=C/c1ccc([N+](=O)[O-])o1 (stereo not drawn) [NIFURTIMOX]
IC50 [3]: > 64 µM | IC50 (Trypanosoma cruzi): 0.7 µM

Cc1ccc(C(=O)Nc2ccc(S(=O)(=O)O)c3cc(S(=O)(=O)O)cc(S(=O)(=O)O)c23)cc1NC(=O)c1cccc(NC(=O)Nc2cccc(C(=O)Nc3cc(C(=O)Nc4ccc(S(=O)(=O)O)c5cc(S(=O)(=O)O)cc(S(=O)(=O)O)c45)ccc3C)c2)c1 [SURAMIN]
Activity [4]: 100% | IC50 [3]: > 64 µM | Activity [5]: Active
